An excerpt weighted towards active compounds, which were near 2% of everything screened.
LMPTP block = blocks human LMPTP phosphatase; P24666; recombinant LMPTP-A, OMFP fluorogenic substrate, fluorescence intensity; inhibition, % at 20 µM; hit rate 0.22% among 360,000; AID 651560;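 active = compounds that cut the enzyme signal by at least half of the control window in the single-dose screen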;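 also: plate controls were DMSO wells with enzyme plus substrate for no effect and substrate without enzyme for full effect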
Target sequence (P24666 whole entry, looked up): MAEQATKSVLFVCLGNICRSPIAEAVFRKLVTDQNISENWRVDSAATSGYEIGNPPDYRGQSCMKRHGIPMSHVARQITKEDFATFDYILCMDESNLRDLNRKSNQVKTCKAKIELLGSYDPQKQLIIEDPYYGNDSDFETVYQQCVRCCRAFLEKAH
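Material: LMPTP-A; amount: 0.625 nM enzyme; doses: single 20 µM dose; times: reaction 50 min, room temperature, dark; technique: fluorescence intensity of OMFP turnover product; benchmarks: no-enzyme and uninhibited controls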
Scp-1 inhibitor = inhibitors of human Scp-1 phosphatase; Recombinant Scp1, phosphopeptide, malachite green phosphate absorbance; inhibition, % at 20 µM; hit rate 0.88% among 340,000; AID 493091;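 active = inhibition above about 50% at 20 µM, limit read from the data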;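 also: plate controls were DMSO wells with enzyme for no effect and wells lacking enzyme for full effect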
Target sequence (Q9GZU7 76-261 limits assumed): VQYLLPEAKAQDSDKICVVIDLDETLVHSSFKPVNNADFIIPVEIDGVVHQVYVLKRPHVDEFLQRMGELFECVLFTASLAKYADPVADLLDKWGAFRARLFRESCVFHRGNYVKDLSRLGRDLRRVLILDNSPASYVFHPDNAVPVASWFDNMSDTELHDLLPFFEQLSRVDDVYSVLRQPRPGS
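System: SCP-1 catalytic domain; Reagent: Phospho 17-mer peptide substrate; Doses: one concentration, 20 µM, with 1.0% DMSO; Incubation: 45 min room-temperature reaction, 5 min colour, 30 min stabiliser; Signal: Phosphate-binding colour reagent, absorbance read at 630 nm.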
CSN inh = CSN deneddylation inhibition | hit rate 0.38% among 360,000 | AID 651999 | Q92905 | Purified CSN, SCF-Nedd8-OG deneddylation, fluorescence polarization | inhibition, % at 12.5 µM;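 active = pattern-corrected inhibition above about 35%, with an unprinted fluorescence ratio check between 0.5 and 1.5, limit read from the data, passing the limit was not always enough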;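 also: 0% = enzyme with substrate and 100% = substrate without enzyme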
Target sequence (Q92905 whole entry, looked up, one chain of several): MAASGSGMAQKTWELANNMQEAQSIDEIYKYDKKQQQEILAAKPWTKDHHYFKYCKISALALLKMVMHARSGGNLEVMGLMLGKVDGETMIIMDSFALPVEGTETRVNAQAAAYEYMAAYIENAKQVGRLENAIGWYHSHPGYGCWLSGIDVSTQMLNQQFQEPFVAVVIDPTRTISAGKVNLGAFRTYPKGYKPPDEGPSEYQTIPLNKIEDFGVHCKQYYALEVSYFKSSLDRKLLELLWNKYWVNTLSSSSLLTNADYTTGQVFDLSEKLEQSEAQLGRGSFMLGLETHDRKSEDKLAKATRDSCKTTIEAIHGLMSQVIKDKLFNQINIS
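Assay system: HEK293T-derived human Csn5 enzyme; quantity: 0.24 nM enzyme; medium: Tris/NaCl/DTT buffer, pH 7.5; also added: substrate SCFSkp2-Nedd8OG, 10 nM; doses: 12.5 µM compound; schedule: 90 min reaction at room temperature; signal: FP; read-out: % inhibition of substrate cleavage by Csn5; benchmarks: substrate-only high control, full reaction low control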
DNMT1 inh = inhibitors of human DNMT1. P26358. DNMT1 molecular beacon, Hinp1I cleavage, fluorescence. inhibition (reported as % activation of signal), % at 10 µM. hit rate 0.83% among 360,000; in the data active = inhibition above about 50%
STEP inh = STEP (human) phosphatase inhibition; P54829; recombinant STEP, OMFP fluorogenic substrate, fluorescence; inhibition, % at 20 µM; hit rate 0.25% among 360,000; AID 588621;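 active = inhibition at 20 µM, scaled per plate between control wells, above about 37%, limit read from the data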;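 also: 0% = DMSO with enzyme and substrate and 100% = substrate only without enzyme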
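System: isolated STEP enzyme; schedule: 20 min enzyme reaction at room temperature, protected from light; medium: Bis-Tris buffer pH 6.0, 2.5 mM DTT, 0.005% Tween 20; signal: fluorescence, 480/540 nm; dosing: single compound dose of 20 µM, 1% DMSO final; also added: OMFP substrate, 25 µM final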
SUMO1-SIM PPI = alters human SUMO1 binding to SIM partners; SUMO1 binding to a labelled peptide, TR-FRET, 1 h; P63165; AID 602429; inhibition, % at 20 µM; hit rate 0.33% among 360,000; in the data active = inhibition above about 37%
Scp-1 conf = Scp-1 (human) inhibition, single-dose confirmed; shares compounds with Scp-1 inhibitor; recombinant SCP-1 catalytic domain, phosphate release, malachite green absorbance; inhibition, % at 20 µM; hit rate 61% among 2,500; AID 540281;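 also: plate controls were DMSO with enzyme for no effect and buffer wells lacking enzyme for full effect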
MG interference = interferes with malachite green readout, flagging false Scp-1 hits; shares compounds with Scp-1 inhibitor; Colorimetric interference counterscreen, malachite green absorbance 630 nm; apparent inhibition (interference), % at 20 µM; 2,500 tested, under 10 active;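 also: compounds added after enzyme reaction finished so only phosphate colour detection is probed; plate controls were DMSO wells with completed Scp-1 reaction for no effect and substrate wells lacking enzyme for full effect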
Scp1 DSF = binds human Scp-1, shifting its melting temperature. thermal shift relative to vanadate control, % at 40 µM. hit rate 25% among 1,500. Recombinant SCP1, Sypro Orange thermal shift Tm. shares compounds with Scp-1 inhibitor;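 active = substances whose mean melting-temperature shift, as a percentage of the reference inhibitor's shift, reaches about 5.3%, limit read from the data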;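 also: 0% = Tm of DMSO wells and 100% = Tm with sodium orthovanadate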
* = called active by the depositor; x = no result given.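 The calls were made as follows, unless noted: active = inhibition of at least 30% at 20 µM; inactive = the rest.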

SMILES | LMPTP block | Scp-1 inhibitor | CSN inh | DNMT1 inh | STEP inh | SUMO1-SIM PPI | Scp-1 conf | MG interference | others
COc1ccc(C(C(=O)NC2CCCC2)N(C(=O)c2snc(-c3ccc(F)cc3)c2N)c2ccc(F)cc2)cc1 (stereo not drawn) | -1 | -2 | 4 | 26 | 5 | 2 | x | x
C=CCOC(=O)C1=C[C@H](c2csc3ccccc23)C[C@H](OCc2ccc(CO)cc2)O1 | 4 | -11 | 1 | -20 | 3 | -2 | x | x
O=C(CCC(=O)Nc1ccc(Br)cc1)N/N=C/c1cc([N+](=O)[O-])ccc1O | 14 | 74* | -2 | -1 | 0 | -8 | 23 | -9
CCOc1ccccc1N1Cc2ccccc2C1 | 0 | -3 | 4 | 14 | -2 | -5 | x | x
CCn1c(C)[n+](Cc2ccccc2)c2ccc(C(=O)OC)cc21 | 1 | 102* | -3 | 4 | -3 | 0 | 53* | -6 | Scp1 DSF=-4
Cc1ccc(N(CC(=O)NCc2ccco2)C(=O)CCC(=O)Nc2nccs2)c(C)c1 | 1 | -5 | 3 | 3 | 2 | -1 | x | x
C[C@H](CO)N1C[C@H](C)[C@@H](CN(C)S(C)(=O)=O)Oc2c(NC(=O)c3ccncc3)cccc2C1=O | -1 | 55* | 3 | 7 | -2 | -3 | 21 | -7
CCNC(=O)NC(=O)COC(=O)CCCSc1nc2ccccc2s1 | 0 | 0 | -3 | 0 | 2 | -1 | x | x
C=CCN1C(=O)C(CC(=O)Nc2ccc(OC)cc2)SC1=Nc1ccc(S(N)(=O)=O)cc1 (stereo not drawn) | -2 | -5 | -7 | -1 | 0 | 7 | x | x
Cc1noc(C)c1NC(=O)N(C)C[C@H]1Oc2ccc(NC(=O)Nc3ccccc3)cc2C(=O)N([C@H](C)CO)C[C@@H]1C | -2 | 65* | 0 | 8 | -3 | 1 | 1 | -10
O=C(O)c1cc(S(=O)(=O)NCCN2CCNC2=O)ccc1O | -5 | -4 | -1 | -1 | -2 | 3 | x | x
Cc1cc(C)cc(NC(=O)CSc2nc(CSc3ccc(Cl)cc3)cc(=O)[nH]2)c1 | 3 | -8 | 2 | 2 | 1 | 1 | x | x
N#C/C(=C\c1ccc(N2CCCC2)c([N+](=O)[O-])c1)c1nc2ccccc2[nH]1 | 4 | 7 | 2 | 38 | 0 | -10 | x | x
Cc1ccc(-c2nc(C#N)c(NCC3CCCO3)o2)cc1 (stereo not drawn) | 0 | -5 | 3 | 2 | 8 | 5 | x | x
C[N+]1(CC2COC3(CCCCC3)O2)CCCCC1 (stereo not drawn) | 1 | 108* | 2 | 3 | -1 | -2 | 75* | -21 | Scp1 DSF=-16
C[N+]1(CCOc2ccc([N+](=O)[O-])cc2)CCOCC1 | -3 | 106* | 0 | 3 | -1 | -13 | 85* | -11 | Scp1 DSF=-11
O=C(O)/C(=C\c1cccc([N+](=O)[O-])c1)c1ccc(S(=O)(=O)N2CCCCC2)s1 | 4 | 52* | 6 | 23 | 2 | -12 | 73* | -5 | Scp1 DSF=20*
C[C@@H](NC(=O)Cn1ccc(N)nc1=O)c1cccc2ccccc12 | -2 | -2 | -1 | 1 | -2 | -3 | -24 | -25
CCn1c(=O)cc(OCC(=O)NCc2ccco2)c2ccccc21 | -2 | 57* | -2 | 19 | 2 | -1 | 30 | -5
CCn1c(/C=C/c2cc[n+](C)cc2)nc2ccccc21 | 0 | 102* | -2 | -6 | -3 | -34 | 12 | -8
Cc1c(NS(=O)(=O)c2cc(C(=O)NCCN(C)C)ccc2Cl)c(=O)n(-c2ccccc2)n1C | 18 | 73* | 3 | 26 | 23 | 13 | 37* | -11 | Scp1 DSF=-11
O=C(N/N=C/c1ccc(F)c(F)c1)c1cc2c(s1)-c1ccccc1CC2 | 6 | 62* | -8 | 7 | 0 | 2 | 42* | -16 | Scp1 DSF=3
Nc1cc2c(cc1[N+](=O)[O-])OCO2 | 19 | 58* | -3 | 24 | 4 | -11 | 58* | -5 | Scp1 DSF=4
CCN1/C(=C\C(C)=O)Sc2ccc(OC)cc21 | -2 | 96* | 1 | 4 | 2 | -5 | 10 | -5
CC[C@]12c3[nH]c4ccc(Cl)cc4c3CCN1C(=O)[C@@H](CC(=O)NCc1ccco1)C[C@@H]2C(=O)N1CCN(C(=O)c2ccco2)CC1 | 1 | -4 | -3 | 0 | 1 | 2 | x | x
SMILES | LMPTP block | Scp-1 inhibitor | CSN inh | DNMT1 inh | STEP inh | SUMO1-SIM PPI | Scp-1 conf | MG interference | others
Cc1noc(C)c1NC(=O)N(C)C[C@H]1Oc2c(NC(=O)c3ccncc3)cccc2C(=O)N([C@H](C)CO)C[C@@H]1C | 1 | 61* | -1 | 4 | 1 | 3 | 30 | 4
C/C(=N\NC(=O)c1cc(Br)ccc1O)c1cccs1 | -1 | 66* | 2 | 5 | 5 | 3 | 69* | -7 | Scp1 DSF=-2
Cc1c(C(=O)O)sc2nc3n(c(=O)c12)CCC3 | 0 | 64* | 2 | 23 | 7 | 2 | 55* | -5 | Scp1 DSF=3
O=C1/C(=C/c2cccs2)SC(=S)N1NS(=O)(=O)c1ccccc1 | 0 | -4 | 33 | 2 | 3 | -12 | x | x
Cc1ccc(C(=O)Nc2cccc(C(F)(F)F)c2)cc1Nc1cncnc1 | 0 | -1 | 3 | 7 | -5 | 0 | x | x
COC(=O)c1ccc(OC(=O)/C=C/c2ccco2)cc1 | 7 | 10 | 25 | 17 | 11 | -34 | x | x
CSc1nc2sc3c(c2c(=O)n1C)CCC3 | -2 | -5 | 4 | -6 | -5 | 7 | x | x
COc1ccc2[nH]c(C)c(CN3CCCCC3)c(=O)c2c1 | 1 | 7 | 1 | 2 | 7 | 3 | x | x
O=C1N=c2ccccc2=C1c1sc(NS(=O)(=O)Cc2ccccc2)nc1O | 4 | 93* | 1 | -1 | 9 | 5 | 84* | -6 | Scp1 DSF=31*
S=C(NCCc1ccc(Cl)cc1)NCc1ccccc1 | 0 | 7 | 3 | 5 | 1 | 2 | x | x
COc1cc(OC)cc(C(=O)NCC(=O)OCC(=O)NCc2ccco2)c1 | -1 | 39 | 4 | -5 | 1 | 4 | x | x
C=CCn1c(O)c(N=Nc2nc3ccccc3c(=O)n2-c2ccccc2)c2ccccc21 | 0 | -1 | -1 | 2 | 0 | -7 | x | x

Compound activity: PubChem BioAssay, Sanford-Burnham Center for Chemical Genomics
